ANO1 activ – activators or potentiators of mouse TMEM16A chloride channel | hit rate 0.3% among 340,000 | Q8BHY3 | B-score at 10 µM | AID 623877 | HEK293 TMEM16A/YFP-H148Q/I152L, iodide quench fluorescence; stronger effect = lower value;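 active means fluorescence-ratio B-score plate-corrected deviation score at least 3 library SD below zero, with starting fluorescence score within 5 deviations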;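 further: channel opened by trigger with iodide after compound preincubation; score built on the fluorescence ratio of max minus min over baseline; more negative score means more quench and so TMEM16A activation or potentiation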
ANO1 block – mouse TMEM16A channel inhibition, primary screen. Q8BHY3. HEK293 TMEM16A/YFP iodide influx fluorescence, ionomycin. normalized B-score (activity score, 25-100; higher = stronger inhibition) at 10 µM. hit rate 1.2% among 310,000;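 active means ratio plate-corrected score three or more library SD toward inhibition, starting fluorescence score within five deviations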;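 further: score derived from kinetic fluorescence span divided by baseline fluorescence per well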
MC4R ag barr – agonists of human melanocortin 4 receptor (MC4R) beta-arrestin; U2OS MC4R beta-arrestin complementation, luminescence; percent of melanotan II response, DMSO zero; activation, % at 8.9 µM; hit rate 0.98% among 360,000; AID 540308;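 active means activation above a per-plate cutoff, the mean activation of sample wells on that plate plus 3 SD, cut at about 8% in these data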
beta cell repl – MIN6 beta-cell proliferation induction; MIN6 cells proliferation, ATPlite luminescence, 48 h; cells starved in 0.2% serum; 100% = growth in 10% serum; proliferation, % at 10 µM; hit rate 0.29% among 330,000; AID 2380;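 active means compounds whose signal lies at least 3.5 SD above the mean of all wells on their plate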;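 further: 0% = DMSO-treated cells in low-serum medium and 100% = 10% serum control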
MC4R antagonist – blocks human MC4R cAMP signaling | P32245 | MC4R-expressing cells, MTII-stimulated cAMP, LANCE TR-FRET | inhibition, % at 6.5 µM | hit rate 0.48% among 360,000 | AID 540295;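 active means inhibition above its plate's cutoff, the mean of tested wells on that plate plus 3 SD, cut at about 29% in these data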;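 further: 0% = Melanotan II alone and 100% = Melanotan II plus saturating MCL0020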
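Material: human MC4R-expressing U2OS cells. Probe or stimulus: Melanotan II challenge. Dosing: 6.5 µM single dose. Times: 30-min compound, 1-h challenge, 1-h detection, room temperature. Technique: TR-FRET with Eu-cAMP and labeled anti-cAMP, 671 nm. Replication: singlicate.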
HTR2A ag – agonists of mouse serotonin 5-HT2A receptor (HTR2A) | CHO-K1 mHTR2A beta-arrestin complementation, luminescence; percent of 30 µM serotonin response | activation, % at 7.6 µM | hit rate 0.66% among 360,000 | AID 624169;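 active means activation above a run cutoff, the mean activation of all tested compounds plus 3 SD, cut at about 14% in these data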;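 further: 0% = plate median of compound wells and 100% = 30 µM serotonin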
TMEM16A reconf – TMEM16A (mouse) chloride channel inhibition, re-confirmation. hit rate 39% among 2,300. AID 652189. HEK293 TMEM16A/YFP-H148Q, iodide quench fluorescence; ionomycin added to raise cell calcium. shares compounds with ANO1 block. inhibition, % at 10 µM;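 active means mean duplicate percent inhibition, scaled so buffer wells are 0 and the reference blocker 100, over three buffer SD above buffer mean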
TMEM16A Ca cntr – counter-screen for TMEM16A inhibitors: effect on calcium mobilization; shares compounds with ANO1 block; TMEM16A/YFP HEK293, Fluo4 calcium mobilization; calcium response (% of ionomycin), % at 10 µM; hit rate 2% among 2,300;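 active means duplicate-averaged calcium signal over 20% of the ionomycin maximum, relative to buffer baseline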;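 further: each well's signal is peak minus trough fluorescence divided by its pre-addition baseline; 0% = buffer wells and 100% = ionomycin wells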
Parental YFP cnt – counter-screen for TMEM16A inhibitors: effect in parental YFP-HEK293 cells; shares compounds with ANO1 block; iodide YFP quench, ionomycin; YFP ratio F(max-min)/F0 at 10 µM; 2,300 tested, under 10 active; AID 652233;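 active means yellow fluorescent protein signal ratio exceeding the buffer control mean by over 5 SD of those controls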;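 further: ratio is mean of duplicate wells from kinetic YFP trace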
ClC-1 rat inh – blocks the rat ClC-1 voltage-dependent chloride channel; 2,300 tested, under 10 active; ratio percent, % at 10 µM; AID 652236; CHO ClC-1-YFP, iodide influx fluorescence quench; iodide control reads 0, buffer control 100; shares compounds with ANO1 block;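 active means duplicate-mean ratio percent above the mean of iodide-only control wells, which defines zero, plus 5 of their SD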;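 further: higher percent means stronger block of ClC-1 iodide influx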
Active calls of the source: *; i = inactive; x = no result shown. Hits are enriched below; roughly 3.4% of the tested compounds scored in any of these assays.

SMILES	ANO1 activ	ANO1 block	MC4R ag barr	beta cell repl	MC4R antagonist	HTR2A ag	TMEM16A reconf	TMEM16A Ca cntr	Parental YFP cnt	ClC-1 rat inh
CCCCSc1nnc(-c2ccccc2)c2ccccc12	i	100*	-2	-5	-2	2	i	i	-1.1	-8
Cc1ccc(CNC(=O)c2ccccc2NS(=O)(=O)c2ccc(Cl)nc2)cc1	i	100*	-3	-4	7	-2	18%*	i	-1.1	-26
COc1ccc(C(=O)NCC(=O)OCC(=O)N2CC(C)OC(C)C2)cc1OC (centres undefined)	i	x	-2	4	2	0	x	x	x	x
O=c1[nH]c2ccccc2c2cn(-c3ccccc3)nc12	i	i	-1	-1	-10	-2	x	x	x	x
CCOC(=O)c1cn(Cc2ccccc2)c(C(=O)OC(C)(C)C)c1O	i	100*	1	-7	3	-4	32%*	i	-0.98	-9
O=C(Nc1ccc(S(=O)(=O)N2CCCC2)cc1)c1ccc(OCC2CCCO2)cc1 (centres undefined)	i	25*	-1	1	-1	13	20%*	i	-0.98	-8
COc1cccc(C2CC(c3cccs3)Nc3ncnn32)c1 (centres undefined)	i	25*	-2	4	2	-4	i	i	-0.9	-6
Cc1cc(C)n2nc(SCc3ncc(-c4ccccc4)o3)nc2n1	i	100*	-1	1	-4	4	i	i	-0.99	-4
CCCCN(C)c1c(C)nc2ccc(C(=O)NCCOc3ccc(OC)cc3)cn12	x	x	2	x	5	-2	x	x	x	x
O=C(O)C1C(c2ccccc2)C(C(=O)OCCCO)C1c1ccccc1 (centres undefined)	i	i	-3	2	-7	3	x	x	x	x
COC(=O)C(C)NC(=O)C12CC3CC(C1)CC(c1ccc(C)cc1)(C3)C2 (centres undefined)	i	i	0	2	4	-1	x	x	x	x
CSc1ccccc1OCc1cc(C(=O)N2CCCC2c2nonc2C)no1 (centres undefined)	i	i	-1	-3	0	-3	x	x	x	x
O=C(C1COc2ccccc2O1)N1CCN(Cc2ccc3c(c2)OCO3)CC1 (centres undefined)	i	25*	-1	-3	7	0	i	i	-0.95	-6
CCCc1cc(Nc2cccc(OC)c2)n2ncnc2n1	i	100*	-2	4	-4	-2	i	i	-1	-7
Cc1ccc(S(=O)(=O)NCC(=O)OCC(=O)Nc2ncc(Cl)cc2Cl)cc1	i	i	0	0	16	-1	x	x	x	x
CCN(CC)S(=O)(=O)c1cc(-c2nnc(-c3ccc(Br)cc3)o2)ccc1Cl	i	25*	1	-5	4	-1	i	i	-0.86	-12
CCCOc1ccc(C(=O)NNC(=S)NC(=O)c2ccco2)cc1	i	100*	-5	-6	0	-4	43%*	62%*	-1	-10
COc1cc(/C=C/CNC[C@H]2O[C@@H](n3ccc(=O)[nH]c3=O)[C@H](O)[C@@H]2O)ccc1O	x	x	0	x	-10	4	x	x	x	x
O=C(CCCN1C(=O)c2ccccc2C1=O)N1CCc2ccccc2C1	i	25*	-2	0	4	-4	i	i	-1.1	-4
Cc1cccc(N2CCN(C(=O)Cc3ccc(Br)cc3)CC2)c1C	i	100*	4	-4	-1	0	i	i	-1	-12
Cc1cccc(C2(c3cccc(C)c3)OC(=O)c3ccccc32)c1	i	i	1	-5	-3	-6	x	x	x	x
COc1cc(/C=C2\COC/C(=C\c3cc(OC)c(OC)c(OC)c3)C2=O)cc(OC)c1OC	i	x	-1	x	8	10	x	x	x	x
C=C(C)COc1ccc(-c2[nH]ncc2Oc2ccc(OC)cc2)c(O)c1	i	i	1	-7	1	3	x	x	x	x
Cc1cc(NS(=O)(=O)c2ccc(NC(=O)COc3ccc(C#N)cc3)cc2)nc(C)n1	i	x	-3	-1	2	5	x	x	x	x
COc1ccc2cc(C(C)C(=O)O)ccc2c1 (centres undefined)	i	i	1	-3	7	5	x	x	x	x
SMILES	ANO1 activ	ANO1 block	MC4R ag barr	beta cell repl	MC4R antagonist	HTR2A ag	TMEM16A reconf	TMEM16A Ca cntr	Parental YFP cnt	ClC-1 rat inh
Cc1ccc(-c2csc3nc(-c4ccncc4)[nH]c(=O)c23)cc1	i	i	5	-5	11	-2	x	x	x	x
CCc1nc2ccc(C(=O)N3CCN(S(=O)(=O)CC)CC3)cn2c1N(CC)Cc1cccc(Br)c1	x	x	-1	x	8	0	x	x	x	x
CCOC(=O)c1sc(NC(=O)c2ccncc2)c(C#N)c1C	i	25*	-1	0	3	-1	35%*	i	-1.1	-23
COc1cccc(C(C)(O)c2nc(-c3cccc(C#N)c3)cs2)c1 (centres undefined)	x	x	0	x	-3	-3	x	x	x	x
CC1=NN(c2nc(-c3ccc(C)cc3)cs2)C(=O)C1N=Nc1ccc2ccccc2c1 (centres undefined)	i	i	-2	2	5	4	x	x	x	x
COc1ccccc1-c1nc(C#N)c(N2CCC(Cc3ccccc3)CC2)o1	i	100*	-2	-5	-2	-4	i	i	-1.1	-15
Cc1[nH]c(=O)nc(SCc2cccc(Cl)c2)c1C#N	i	i	-1	-3	6	-4	x	x	x	x
COc1ccc(Cc2nc(C(=O)Nc3ccc(OC)cc3)cs2)cc1	i	25*	-1	-1	1	-1	i	i	-0.94	-22
C=CCOc1ccc(/C=C2\SC(=S)N(NS(=O)(=O)c3ccc(C)cc3)C2=O)cc1	i	100*	8	-6	8	2	72%*	i	-0.99	-60
O=C(CN(CCO)Cc1ccccc1)N1CCN(S(=O)(=O)c2ccccc2)CC1	x	x	-2	x	5	-2	x	x	x	x
CCc1ccccc1N(CC)C(=O)CCc1nc(-c2ccc(C)cc2)no1	i	100*	-1	-3	-4	-7	30%*	i	-0.88	-12
